STAT3 blocker – STAT3 signaling inhibition | U3A cells, IL-6 STAT3-luciferase reporter, luminescence; host cell line lacks STAT1 | inhibition, % at 5.5 µM | 0.89% of 190,000 active | AID 862;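 active = inhibition above the mean inhibition across all screened compounds plus 3 SD, cut at about 44% in these data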
APP 5'UTR act – activates APP 5'UTR luciferase reporter. SH-SY5Y APP 5'UTR luciferase reporter, luminescence; zero percent = DMSO vehicle wells. activation, % at 2 µM. 1% of 190,000 active;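 active = activation above a set limit, based on mean plus 3 SD of controls, cut at about 140% in these data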
STAT1 act-1 – activators of IFN-gamma induced STAT1 signaling. 2.6% of 200,000 active. NIH 3T3 STAT1-luciferase reporter, luminescence; 100% = IFN-gamma alone, no compound. activation (% of control), % at 5.5 µM;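 active = activation above the screen-wide mean activation plus 3 SD, cut at about 130% in these data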
NF-kB neuron act – raises NF-kB expression in human neuronal cells; fold change at 12.5 µM; NF-kB reporter expression; hits give high values; 1.6% of 190,000 active; in the data active = fold change above about 3.3
STAT3 act-1 – increases IL-6 driven STAT3 reporter signal; activation (% of control), % at 5.6 µM; AID 871; 0.91% of 190,000 active; U3A cells, IL-6 STAT3-luciferase reporter, luminescence; 100% = signal with IL-6 EC80 alone;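 active = activation above the screen-wide mean of compound activation plus 3 SD, cut at about 130% in these data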
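system = STAT3-luciferase reporter U3A cells | reagent = IL-6 stimulus at 33 ng/mL final | timing = 1 h compound pre-exposure, 6 h IL-6 stimulation, 37 °C | measured by = luminescence | evaluation = % activation versus median of IL-6-stimulated wells | control set = IL-6-only wells as 100% reference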
STAT1 inh-1 – reduces IFN-gamma driven STAT1 reporter signal; NIH 3T3 STAT1-luciferase reporter, luminescence; inhibition, % at 5.5 µM; 0.35% of 200,000 active; AID 920;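 active = inhibition above a set limit, the mean inhibition across all tested compounds plus 3 SD, cut at about 34% in these data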
STAT3 act-2 – confirmation of STAT3 signaling activators. potentiation (% of control), % at 5.7 µM. AID 1267. U3A STAT3-luciferase reporter, IL-6 potentiation, luminescence; U3A cells lack STAT1; 100 means same as IL-6 alone. shares compounds with STAT3 act-1. 64% of 1,200 active;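 active = percent activation of the STAT3 luciferase reporter above a set limit taken from the earlier primary screen, cut at about 130% in these data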
NFkB act STAT3ct – NF-kappaB activation in STAT3 activator counter-screen. shares compounds with STAT3 act-1. human cells, NF-kappaB reporter activation. activation (% of control), % at 5.7 µM. 11% of 1,200 active; in the data active = activation above about 120%;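 also: reporter induced by TNF-alpha stimulation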
STAT1 act-2 – STAT1 activation in STAT3 activator counter-screen; shares compounds with STAT3 act-1; NIH 3T3 STAT1-luciferase reporter, IFN-gamma, luminescence; activation (% of control), % at 5.7 µM; 13% of 1,200 active; AID 1318;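 active = activation above the solvent-only control well mean plus 3 SD, set per screening run, cut at about 120% in these data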
STAT1 inh-2 – STAT1 inhibition, confirmation assay. shares compounds with STAT1 inh-1. NIH 3T3 STAT1-luciferase reporter, IFN-gamma, luminescence. inhibition, % at 5.5 µM. 55% of 200 active. AID 1263;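 active = triplicate mean inhibition exceeding the hit cutoff computed for the primary STAT1 screen, cut at about 35% in these data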
NFkB inh STAT1ct – inhibits NF-kappaB, counter-screen to STAT1 inhibitors; shares compounds with STAT1 inh-1; HEK293T NF-kB luciferase reporter, TNF-alpha induced, luminescence; inhibition, % at 5.7 µM; 30% of 200 active; AID 1303;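 active = inhibition above the mean of solvent-only control wells plus 3 SD of those wells, cut at about 15% in these data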
STAT3 inh STAT1c – counter-screen for STAT1 inhibitors: STAT3 inhibition; shares compounds with STAT1 inh-1; U3A cells, IL-6 STAT3 luciferase reporter, luminescence; cells lacking STAT1; inhibition, % at 5.7 µM; 20% of 200 active;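 active = inhibition above the mean of solvent-only control wells plus 3 SD, set per campaign, cut at about 25% in these data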
Numbers stand for hits; n = inactive; x = no result given. In the library only some 5.1% were active in any assay of this set; here they are far more common.

SMILES	STAT3 blocker	APP 5'UTR act	STAT1 act-1	NF-kB neuron act	STAT3 act-1	STAT1 inh-1	STAT3 act-2	NFkB act STAT3ct	STAT1 act-2	others
O=C1c2ccccc2C(=O)N1CCSc1nncs1	n	n	n	n	n	n	x	x	x
CCCC(=O)Nc1c(C(=O)OCC)[nH]c2ccccc12	n	n	n	n	169.1	n	149.4	n	n
CC(C)Cn1c(=O)oc2ccccc21	n	n	n	n	n	n	x	x	x
O=C(O)C(Cc1c[nH]c2ccccc12)N1Cc2ccccc2C1=O (centres undefined)	n	n	n	x	143	n	137	n	n
O=C(O)C(Cc1ccccc1)N1C(=O)c2cccc3cccc(c23)C1=O (centres undefined)	n	n	n	n	143.5	n	142.6	n	n
Cc1ccc(S(=O)(=O)N(C)C)cc1NC(=O)COC(=O)COc1ccccc1[N+](=O)[O-]	n	n	n	n	n	n	x	x	x
O=C(O)C(Cc1cc2ccccc2[nH]1)N1C(=O)C2CC=C(Cl)CC2C1=O (centres undefined)	n	n	n	n	141.5	n	134.9	n	n
CN1CCN(Cc2nc3ccccc3c(=O)n2Cc2nc(-c3cccc([N+](=O)[O-])c3)cs2)CC1	n	n	n	n	n	62	x	x	x	STAT1 inh-2=38;NFkB inh STAT1ct=n;STAT3 inh STAT1c=n
Cc1nc2cc(-c3ccc(Cl)cc3)nn2c(NCCN(C)C)c1C	n	n	n	n	150.7	n	183.2	n	120.5
COc1cc(SC#N)ccc1N=Cc1c(C)[nH]n(-c2ccc(Cl)cc2)c1=O	n	n	n	n	144	n	n	n	n
C(=N\Nc1nc(Nc2ccccc2)nc(N2CCCCC2)n1)/c1ccco1	n	n	n	n	n	n	x	x	x
O=c1c(-c2nn[nH]n2)coc2ccc(Cl)cc12	n	n	n	n	n	n	x	x	x
Cc1ccc(NC(=S)Nc2cccc3cnccc23)cc1	n	n	n	n	136.6	n	142.6	n	n
Cc1ccc(N)c2c1OCCC2=O	n	n	n	n	136.9	n	137.5	n	n
CCc1nc2sc3c(c2c(=O)o1)CCCC3	n	n	n	n	n	n	x	x	x
Cc1cc(NC(=O)c2ccc3c(c2)C(=O)N(C2CCCCC2)C3=O)no1	n	n	n	n	n	n	x	x	x
Cc1cccc(C)c1NC(=O)CNC(=O)CCC(=O)c1cccs1	n	n	n	n	n	n	x	x	x
Cc1ccc(NC(=O)CSc2nnc(-c3cccnc3)s2)cc1	n	n	n	n	n	n	x	x	x
CC(=O)c1c(-c2ccc(C)cc2)nc2c3ccccc3ccn12	n	n	n	n	141.8	n	142.9	n	n
COc1cccc(-c2nnc(NC(=O)C(C)C)o2)c1	n	n	n	n	n	n	x	x	x
CCOc1ccc(NC(=O)c2ccccc2NC(=O)CN(C)CC(=O)Nc2ccc(C)cc2)cc1	n	n	n	n	149	n	n	n	n
O=C(Nc1nc(-c2ccc(F)cc2)cs1)c1cnccn1	n	n	n	n	n	n	x	x	x
COc1ccccc1C1c2[nH]c3ccccc3c2CCN1Cc1cnc(C)s1 (centres undefined)	n	n	n	n	146	54	176	n	n	STAT1 inh-2=n;NFkB inh STAT1ct=n;STAT3 inh STAT1c=n
CN(C)Cc1nc2ccccc2c(=O)n1Cc1nc(C(C)(C)C)cs1	n	n	n	n	n	53	x	x	x	STAT1 inh-2=n;NFkB inh STAT1ct=n;STAT3 inh STAT1c=n
CCCNC(=O)NC(=O)CSc1ccc(C)cc1C	n	n	n	n	n	n	x	x	x
SMILES	STAT3 blocker	APP 5'UTR act	STAT1 act-1	NF-kB neuron act	STAT3 act-1	STAT1 inh-1	STAT3 act-2	NFkB act STAT3ct	STAT1 act-2	others
COc1ccc2[nH]c3c(=O)n4c(nc3c2c1)SCCC4	n	n	n	n	n	37.3	x	x	x	STAT1 inh-2=n;NFkB inh STAT1ct=n;STAT3 inh STAT1c=n
Cc1cccc(NC(=S)NC(=O)c2cccs2)n1	n	n	n	n	140.6	n	137.9	n	n
CC(Cl)c1cc(-c2ncc(C(F)(F)F)cc2Cl)no1 (centres undefined)	n	n	n	n	n	n	x	x	x
Nc1c(Cl)ncnc1N/N=C/c1ccccn1	n	n	n	n	n	n	x	x	x
O=C(CCC(=O)OCC(=O)c1ccc(Br)cc1)Nc1ccc(Br)c2cccnc12	n	n	n	n	n	n	x	x	x
Cc1ccccc1-c1noc(N)c1C#N	n	n	n	n	n	35	x	x	x	STAT1 inh-2=42;NFkB inh STAT1ct=n;STAT3 inh STAT1c=n
Cc1nn(Cc2ccc(Cl)c(Cl)c2)c(C)c1NC(=O)c1cc(-c2ccc3c(c2)OCO3)on1	n	n	n	n	n	36.6	x	x	x	STAT1 inh-2=n;NFkB inh STAT1ct=n;STAT3 inh STAT1c=n
CC(=O)c1cccc(NC(=O)Cc2ccc3c(c2)CCCC3)c1	n	n	n	n	n	n	x	x	x
Cc1c(C(=O)NCc2cccnc2)oc2ccc(S(=O)(=O)N3CC(C)CC(C)C3)cc12 (centres undefined)	n	n	n	n	136.4	n	159.8	n	n
Cc1ccc(S(=O)(=O)N2CCN(C(C(=O)Nc3ccc(F)cc3)c3ccccc3)CC2)cc1 (centres undefined)	n	n	n	n	n	43	x	x	x	STAT1 inh-2=47;NFkB inh STAT1ct=n;STAT3 inh STAT1c=n
CCOC(=O)C(C)Sc1snnc1C (centres undefined)	n	n	n	x	n	n	x	x	x
COC(=O)C1CCN(C(=O)COC(=O)Cc2c[nH]c3ccccc23)CC1	n	n	n	n	140	n	n	n	n
O=C(Nc1ccc(N2CCCCC2)c(C(=O)O)c1)c1ccco1	n	n	n	n	n	n	x	x	x
O=C1c2cccc3cccc(c23)C(=O)N1CCc1ccccc1	n	n	n	n	147.4	n	192.6	125.0	128.8
Cc1ccccc1Nc1nnc(SCC(=O)Nc2ccccc2[N+](=O)[O-])s1	n	n	n	n	n	n	x	x	x

Bioassay records deposited in PubChem by several laboratories.
